According to ChEMBL document CHEMBL4270548, “Discovery of a potent glucokinase activator with a favorable liver and pancreas distribution pattern for the treatment of type 2 diabetes mellitus” (Eur J Med Chem, 2018):
pIC50: −log10 of the molar value.

Experiments:
[1] = biological target: Voltage-gated inwardly rectifying potassium channel KCNH2 (Homo sapiens, UniProt Q12809); assay: Inhibition of human ERG expressed in HEK293 cells at -80 holding potential by whole patch clamp assay; format: cell-based
Chain of Voltage-gated inwardly rectifying potassium channel KCNH2 (Q12809 whole entry, the tested form may be a part): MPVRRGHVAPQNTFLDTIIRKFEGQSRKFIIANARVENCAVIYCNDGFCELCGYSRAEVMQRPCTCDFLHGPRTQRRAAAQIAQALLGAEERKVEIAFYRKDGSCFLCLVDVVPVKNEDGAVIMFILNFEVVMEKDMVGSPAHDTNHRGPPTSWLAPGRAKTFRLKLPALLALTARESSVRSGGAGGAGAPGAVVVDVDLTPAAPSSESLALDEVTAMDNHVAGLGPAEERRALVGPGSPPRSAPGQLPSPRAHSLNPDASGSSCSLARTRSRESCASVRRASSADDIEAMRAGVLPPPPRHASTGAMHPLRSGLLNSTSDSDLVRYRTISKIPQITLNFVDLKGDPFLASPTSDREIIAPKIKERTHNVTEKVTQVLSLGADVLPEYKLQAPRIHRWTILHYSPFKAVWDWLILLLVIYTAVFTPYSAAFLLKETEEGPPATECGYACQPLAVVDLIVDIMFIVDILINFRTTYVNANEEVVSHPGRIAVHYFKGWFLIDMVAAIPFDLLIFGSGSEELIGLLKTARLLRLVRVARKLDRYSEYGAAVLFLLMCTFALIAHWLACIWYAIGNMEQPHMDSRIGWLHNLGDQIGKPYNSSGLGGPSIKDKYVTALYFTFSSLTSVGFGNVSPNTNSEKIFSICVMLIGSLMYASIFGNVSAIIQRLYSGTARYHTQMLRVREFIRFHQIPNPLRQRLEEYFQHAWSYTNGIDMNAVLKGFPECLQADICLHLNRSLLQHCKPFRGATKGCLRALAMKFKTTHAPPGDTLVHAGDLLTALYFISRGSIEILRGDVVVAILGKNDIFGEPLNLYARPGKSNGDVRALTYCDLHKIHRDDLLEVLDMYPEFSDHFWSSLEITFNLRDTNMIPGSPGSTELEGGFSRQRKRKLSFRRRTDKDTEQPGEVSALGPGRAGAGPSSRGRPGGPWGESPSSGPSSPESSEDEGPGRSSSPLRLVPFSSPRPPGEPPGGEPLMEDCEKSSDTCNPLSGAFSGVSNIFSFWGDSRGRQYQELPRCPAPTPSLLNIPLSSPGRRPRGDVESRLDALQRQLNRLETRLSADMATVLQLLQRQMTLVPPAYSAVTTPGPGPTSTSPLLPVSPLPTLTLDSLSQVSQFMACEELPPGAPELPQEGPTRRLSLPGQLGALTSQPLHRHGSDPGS
In short: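 Whole-cell patch clamp on HEK293 stably expressing hERG, perfused at 26.0 ± 2.0 °C. Holding potential −80 mV. Steps to −40 to +20 mV for 1.5 s, then −50 mV for 1.5 s, repeated every 15 s. Concentrations 3–300 µM, 0.1% DMSO vehicle, E-4031 positive control.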

[2] = Cytotoxicity against CHOK1 cells assessed as reduction in cell viability after 24 hrs by WST1 assay; format: cell-based, Cricetulus griseus; details: chinese hamster, CHO-K1 cells
In short: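 CHO-K1 cells plated at 6000/well in Ham's F12K with 2% FBS and 1 mM L-glutamine plus antibiotics, incubated overnight at 37 °C, 5% CO2. Exposed 24 h to compound at 1–100 µM final, with 1% DMSO vehicle and benzbromarone positive control. Viability read by WST-1.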

[3] = Cytotoxicity against rat primary hepatocytes assessed as reduction in cell viability after 24 hrs by AlamarBlue assay; format: cell-based, Hepatocyte
In short: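 Hepatocytes isolated from male SD rats (7 weeks) by two-step collagenase perfusion. Seeded at 2–3×10^4/well on collagen in modified WE medium with 10% FBS, dexamethasone and insulin, switched to serum-free medium at 4 h. At 20–24 h exposed 24 h to 1–100 µM final, 1% DMSO vehicle. Viability read by alamarBlue.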

[4] = Cmax in ICR mouse at 10 mg/kg, po administered as single dose by LC/MS/MS analysis; format: ADME, organism-based; parameters: dose 10 mg/kg, route oral; details: in vivo
In short: (§1)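 Male ICR mice (8 weeks) fasted overnight and fed 7 h post-dose. Dosing was either a single IV dose of 2 mg/kg in saline or a single oral dose of 10 mg/kg in 0.5 w/v% MC. Orbital plexus blood was taken under anesthesia at serial times to 24 h. Plasma was extracted with acetonitrile/methanol plus internal standard and quantified by LC/MS/MS.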

[5] = Tmax in ICR mouse at 10 mg/kg, po administered as single dose by LC/MS/MS analysis; format: ADME, organism-based; details: in vivo; in short: as §1
[6] = AUC (0 to infinity) in ICR mouse at 2 mg/kg, iv administered as single dose by LC/MS/MS analysis; format: ADME, organism-based; parameters: dose 2 mg/kg, route intravenous, time infinity; details: in vivo; in short: as §1
[7] = AUC (0 to infinity) in ICR mouse at 10 mg/kg, po administered as single dose by LC/MS/MS analysis; format: ADME, organism-based; parameters: dose 10 mg/kg, route oral, time infinity; details: in vivo; in short: as §1
[8] = Clearance in ICR mouse plasma at 2 mg/kg, iv administered as single dose by LC/MS/MS analysis; format: ADME, organism-based; in short: as §1
[9] = Volume of distribution at steady state in ICR mouse at 2 mg/kg, iv administered as single dose by LC/MS/MS analysis; format: ADME, organism-based; details: in vivo, read-out: Vdss; in short: as §1
[10] = Primary phase half life in ICR mouse at 2 mg/kg, iv administered as single dose by LC/MS/MS analysis; format: ADME, organism-based; details: in vivo, read-out: alphat1/2 (converted); in short: as §1
[11] = Terminal half life in ICR mouse at 2 mg/kg, iv administered as single dose by LC/MS/MS analysis; format: ADME, organism-based; details: in vivo, read-out: beta t1/2 (converted); in short: as §1
[12] = Terminal half life in ICR mouse at 10 mg/kg, po administered as single dose by LC/MS/MS analysis; format: ADME, organism-based; details: in vivo, read-out: beta t1/2 (converted); in short: as §1
[13] = Oral bioavailability in ICR mouse at 10 mg/kg administered as single dose by LC/MS/MS analysis; format: ADME, organism-based; details: in vivo; in short: as §1
Mus musculus [14] = assay: Toxicity in C57BL/6J mouse assessed as hypoglycemia at <100 mg/kg, po measured up to 300 mins by glucometric method; format: organism-based; details: in vivo, 5 h
In short: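 Male C57BL/6J mice (8 weeks) fasted 2 h and dosed orally at time 0 (n = 8/group). Tail vein glucose measured by glucometer at 0, 60, 120, 180, 240 and 300 min. Hypoglycemia defined as plasma glucose < 60 mg/dL. Mean ± SEM, Dunnett's test.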

[15] = AUC (0 to 1.5 hrs) in C57BL/6J mouse liver at 10 mg/kg, po administered as single dose by LC/MS/MS analysis; format: ADME, organism-based; parameters: time < 1.5 hr, dose 10 mg/kg, route oral; details: in vivo
Mus musculus [16] = assay: Toxicity in ob/ob mouse assessed as effect on hepatic tryglyceride level at 10 to 30 mg/kg, po bid administered for 28 days measured up to post last dose; format: organism-based; details: in vivo, 672 h
In short: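 Male ob/ob mice (9 weeks) dosed orally twice daily for 4 weeks, vehicle 0.5% MC. Plasma glucose measured by portable glucometer at 2 and 4 weeks. Liver TG assessed at the end of treatment. Mean ± SEM (n = 10), Dunnett's test versus vehicle.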

[17] = AUC (0 to 1.5 hrs) in C57BL/6J mouse plasma at 10 mg/kg, po administered as single dose by LC/MS/MS analysis; format: ADME, organism-based; parameters: time < 1.5 hr, dose 10 mg/kg, route oral
[18] = AUC (0 to 1.5 hrs) in C57BL/6J mouse plasma at 30 mg/kg, po administered as single dose by LC/MS/MS analysis; format: ADME, organism-based; parameters: dose 30 mg/kg, time < 1.5 hr, route oral
[19] = AUC (0 to 1.5 hrs) in C57BL/6J mouse plasma at 100 mg/kg, po administered as single dose by LC/MS/MS analysis; format: ADME, organism-based; parameters: time < 1.5 hr, dose 100 mg/kg, route oral
In short: (§2)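 Overnight-fasted male C57BL/6J mice (8 weeks) given a single oral dose (10, 30 or 100 mg/kg) in 0.1 w/v% Tween80 / 0.5 w/v% MC. Plasma taken via postcaval vein, liver and pancreas dissected and homogenized at 0.5, 1 and 1.5 h. LC/MS/MS with internal standard after acetonitrile/methanol extraction. AUC0-1.5h by trapezoidal rule, mean ± SD (n = 3). Kp = AUCtissue/AUCplasma. L/P = AUCliver/AUCpancreas.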

[20] = AUC (0 to 1.5 hrs) in C57BL/6J mouse liver at 30 mg/kg, po administered as single dose by LC/MS/MS analysis; format: ADME, organism-based; parameters: dose 30 mg/kg, time < 1.5 hr, route oral; details: in vivo
[21] = AUC (0 to 1.5 hrs) in C57BL/6J mouse liver at 100 mg/kg, po administered as single dose by LC/MS/MS analysis; format: ADME, organism-based; parameters: time < 1.5 hr, dose 100 mg/kg, route oral; details: in vivo; in short: as §2
[22] = AUC (0 to 1.5 hrs) in C57BL/6J mouse pancreas at 10 mg/kg, po administered as single dose by LC/MS/MS analysis; format: ADME, organism-based; parameters: dose 10 mg/kg, time < 1.5 hr, route oral; details: in vivo
[23] = AUC (0 to 1.5 hrs) in C57BL/6J mouse pancreas at 30 mg/kg, po administered as single dose by LC/MS/MS analysis; format: ADME, organism-based; parameters: time < 1.5 hr, dose 30 mg/kg, route oral; details: in vivo
[24] = AUC (0 to 1.5 hrs) in C57BL/6J mouse pancreas at 100 mg/kg, po administered as single dose by LC/MS/MS analysis; format: ADME, organism-based; parameters: time < 1.5 hr, dose 100 mg/kg, route oral; details: in vivo; in short: as §2
[25] = Ratio of AUC (0 to 1.5 hrs) in C57BL/6J mouse liver to plasma at 10 mg/kg, po administered as single dose by LC/MS/MS analysis; format: ADME, organism-based; details: liver and plasma, read-out: Ratio AUC
[26] = Ratio of AUC (0 to 1.5 hrs) in C57BL/6J mouse liver to plasma at 30 mg/kg, po administered as single dose by LC/MS/MS analysis; format: ADME, organism-based; details: liver and plasma, read-out: Ratio AUC
[27] = Ratio of AUC (0 to 1.5 hrs) in C57BL/6J mouse liver to plasma at 100 mg/kg, po administered as single dose by LC/MS/MS analysis; format: ADME, organism-based; details: liver and plasma, read-out: Ratio AUC; in short: as §2
[28] = Ratio of AUC (0 to 1.5 hrs) in C57BL/6J mouse pancreas to plasma at 10 mg/kg, po administered as single dose by LC/MS/MS analysis; format: ADME, organism-based; details: pancreas and plasma, read-out: Ratio AUC
[29] = Ratio of AUC (0 to 1.5 hrs) in C57BL/6J mouse pancreas to plasma at 30 mg/kg, po administered as single dose by LC/MS/MS analysis; format: ADME, organism-based; details: pancreas and plasma, read-out: Ratio AUC
[30] = Ratio of AUC (0 to 1.5 hrs) in C57BL/6J mouse pancreas to plasma at 100 mg/kg, po administered as single dose by LC/MS/MS analysis; format: ADME, organism-based; details: pancreas and plasma, read-out: Ratio AUC; in short: as §2
[31] = Ratio of AUC (0 to 1.5 hrs) in C57BL/6J mouse liver to pancreas at 10 mg/kg, po administered as single dose by LC/MS/MS analysis; format: ADME, organism-based; details: in vivo
[32] = Ratio of AUC (0 to 1.5 hrs) in C57BL/6J mouse liver to pancreas at 30 mg/kg, po administered as single dose by LC/MS/MS analysis; format: ADME, organism-based; details: in vivo
[33] = Ratio of AUC (0 to 1.5 hrs) in C57BL/6J mouse liver to pancreas at 100 mg/kg, po administered as single dose by LC/MS/MS analysis; format: ADME, organism-based; details: in vivo; in short: as §2

Cmax [4]: 3020 ng/mL
Tmax [5]: 0.25 h
AUC(0-inf) [6]: 8580 ng·h/mL
AUC(0-inf) [7]: 8600 ng·h/mL
clearance [8]: 3.88 mL/min/kg
Vd [9]: 0.31 L/kg
half-life [10]: 0.47 h
half-life [11]: 1.6 h
half-life [12]: 2 h
bioavailability [13]: 20%
AUC [15]: 8910 ng·h/g
AUC(0-t) at 1.5 h [17]: 6750 ng·h/mL
AUC(0-t) at 1.5 h [18]: 17700 ng·h/mL
AUC(0-t) at 1.5 h [19]: 86900 ng·h/mL
AUC [20]: 32300 ng·h/g
AUC [21]: 148000 ng·h/g
AUC [22]: 433 ng·h/g
AUC [23]: 1430 ng·h/g
AUC [24]: 10500 ng·h/g
Kp [25]: 1.3
Kp [26]: 1.6
Kp [27]: 1.7
Kp [28]: 0.064
Kp [29]: 0.081
Kp [30]: 0.12
Ratio AUC [31]: 20.6
Ratio AUC [32]: 22.5
Ratio AUC [33]: 14
Structure (SMILES): CCN(CC(=O)O)CC(=O)N1CCC[C@H]1c1cc(C(=O)Nc2ncc(F)s2)c(C)s1
pIC50 [1]: < 3.52
CC50 at 24 h [2]: > 100 µM
CC50 at 24 h [3]: > 100 µM
Activity (Mus musculus [14]): Non-Toxic
Activity (Mus musculus [16]): Non-Toxic
